Experiment [1] concerns the target T1, Estrogen receptor (Homo sapiens) (UniProt P03372).
T1 sequence (whole entry): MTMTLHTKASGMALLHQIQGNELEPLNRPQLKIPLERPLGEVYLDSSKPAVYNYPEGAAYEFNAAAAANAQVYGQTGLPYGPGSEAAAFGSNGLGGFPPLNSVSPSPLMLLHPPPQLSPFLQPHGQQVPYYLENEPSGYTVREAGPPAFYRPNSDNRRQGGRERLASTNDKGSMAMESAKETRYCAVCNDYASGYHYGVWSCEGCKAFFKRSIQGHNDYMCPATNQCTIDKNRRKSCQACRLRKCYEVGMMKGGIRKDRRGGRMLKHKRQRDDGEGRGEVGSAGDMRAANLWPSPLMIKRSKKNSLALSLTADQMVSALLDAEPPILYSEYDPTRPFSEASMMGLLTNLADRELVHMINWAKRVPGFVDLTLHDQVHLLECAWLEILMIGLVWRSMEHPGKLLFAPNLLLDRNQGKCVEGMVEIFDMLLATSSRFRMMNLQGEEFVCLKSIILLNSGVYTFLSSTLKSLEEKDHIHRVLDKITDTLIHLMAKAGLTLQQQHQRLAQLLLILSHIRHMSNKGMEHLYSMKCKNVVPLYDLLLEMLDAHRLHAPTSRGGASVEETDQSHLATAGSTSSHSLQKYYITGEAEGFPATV
Briefly: Displacement of [3H]17-beta-estradiol from human recombinant full length ERalpha relative to estradiol. An outline of the steps:
(§1)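 Relative binding affinity is taken from the competitive binding IC50s against recombinant human ER-α or ER-β. RBA = 100 × IC50(E2)/IC50(compound).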
On the technique in general: Displacement assays read how much labelled ligand stays bound in the presence of the test substance.

The species named for the next experiment is Homo sapiens. Briefly: Selectivity ratio of IC50 for human recombinant full length ERbeta to IC50 for human recombinant full length ERalpha.
Experiment [2] concerns MCF7. The experiment in a line: Down-regulation of ERalpha mRNA expression in human MCF7 cells at 10 uM after 24 hrs by SDS PAGE and immunoblot analysis. In kind it is functional, cell-based. To be noted: in the assay text read “protein” for “mRNA”. An outline of the steps: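 MCF-7 cells were treated 24 h with 10 µM compounds, with 10 nM E2 as reference. Total protein extracts were run on SDS–PAGE and immunoblotted with anti-ER-α and anti-β-actin antibodies. ER-α protein was compared with control.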

Experiment [3] has as its system MCF7. Briefly: Up-regulation of progesterone receptor gene expression in human MCF7 cells at 10 uM after 24 hrs by RT-PCR analysis. In kind it is functional, cell-based. An outline of the steps: (§2)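 MCF-7 cells were treated 24 h with compounds at 10 µM. Steady-state mRNA levels were quantified by qPCR, with constitutive human β-actin mRNA as internal control, relative to untreated control.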

Experiment [4] deals with T2, Estrogen receptor beta (Homo sapiens, UniProt Q92731). The experiment in a line: Displacement of [3H]17-beta-estradiol from human recombinant full length ERbeta. The gist of the method: (§3)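 Competitive ligand-binding assay with recombinant human ER-α or ER-β. Test compounds displace the labelled estrogen ligand, and IC50 is derived from the displacement curves.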
T2 sequence (Q92731 whole entry): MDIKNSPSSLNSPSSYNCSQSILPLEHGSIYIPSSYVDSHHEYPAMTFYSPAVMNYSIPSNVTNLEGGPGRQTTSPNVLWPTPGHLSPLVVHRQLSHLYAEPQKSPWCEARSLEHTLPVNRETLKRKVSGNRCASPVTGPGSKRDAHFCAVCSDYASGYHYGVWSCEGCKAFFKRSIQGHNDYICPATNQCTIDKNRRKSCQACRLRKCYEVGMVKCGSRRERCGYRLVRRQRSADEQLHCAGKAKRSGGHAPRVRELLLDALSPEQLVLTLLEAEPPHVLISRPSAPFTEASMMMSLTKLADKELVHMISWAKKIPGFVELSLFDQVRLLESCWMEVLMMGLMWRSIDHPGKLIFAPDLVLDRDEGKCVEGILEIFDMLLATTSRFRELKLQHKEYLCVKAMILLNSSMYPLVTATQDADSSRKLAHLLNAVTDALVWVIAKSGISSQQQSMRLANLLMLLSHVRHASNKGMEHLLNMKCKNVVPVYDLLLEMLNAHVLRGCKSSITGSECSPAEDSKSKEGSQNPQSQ
For experiment [5], the system named is MCF7. Briefly: Down-regulation of ERalpha mRNA expression in human MCF7 cells at 10 uM after 24 hrs by RT-PCR analysis. It counts as functional, cell-based. The gist of the method: as §2
In experiment [6] the test system is MCF7. The experiment in a line: Up-regulation of pS2 gene expression in human MCF7 cells at 10 uM after 24 hrs by RT-PCR analysis. In kind it is functional, cell-based. An outline of the steps: as §2
The target in experiment [7] is T3, Estrogen receptor (Homo sapiens, UniProt P03372).
T3 sequence (P03372 whole entry): T1 sequence (whole entry)
Briefly: Displacement of [3H]17-beta-estradiol from human recombinant full length ERalpha. The gist of the method: as §3

Experiment [8] addresses T2, Estrogen receptor beta. The experiment in a line: Displacement of [3H]17-beta-estradiol from human recombinant full length ERbeta relative to estradiol. An outline of the steps: as §1
Experiment [9] addresses T2, Estrogen receptor beta. The experiment in a line: Transactivation of human recombinant ERbeta expressed in african green monkey CV1 cells co-expressing ERE-Luc after 24 hrs by luciferase reporter gene assay. In kind it is cell-based, CV-1. An outline of the steps:
(§4)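 CV-1 cells were transfected with an ERE-Luc reporter plus a hER-α or hER-β expression vector. Cells were incubated 24 h with compounds, then lysed, and luciferase expression was measured. Data are mean ± SD (n = 3), and EC50 comes from the dose-response.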
(Reporter assays use an easily measured gene product as a stand-in for the process of interest.)

Experiment [10] has as its target T3, Estrogen receptor. Briefly: Transactivation of human recombinant ERalpha expressed in african green monkey CV1 cells co-expressing ERE-Luc after 24 hrs by luciferase reporter gene assay. In kind it is cell-based, CV-1. An outline of the steps: as §4
The target of experiment [11] is T1, Estrogen receptor (Homo sapiens). The experiment in a line: Transactivation of human recombinant ERalpha expressed in african green monkey CV1 cells co-expressing ERE-Luc after 24 hrs by luciferase reporter gene assay in presence of ER antagonist ICI 182780. It counts as functional, cell-based. To be noted: CV-1.

SMILES strings stand for the structures. Active and inactive are the calls of the source. The calls are words filed in the database; no cut-off is given here.

As a reminder, the IC50 is the concentration that inhibits the measured activity by half. The EC50 is the midpoint of the concentration-response curve.

With `Oc1ccc([C@H]2CCc3ccc(O)cc3O2)cc1` [TUPICHINOL C], the RBA in experiment [1] amounted to 0.021%; on Estrogen receptor beta [8], 0.048%. In the experiment filed under Homo sapiens, the Ratio IC50 stood at 2.29. Besides, the outcome in the experiment on MCF7 [2], in the experiment with MCF7 [3], in the experiment on MCF7 [5] and with MCF7 [6] was Active. Moreover, the half-maximal inhibitory concentration (IC50) is 14.7 µM on Estrogen receptor beta [4] and 26.2 µM on Estrogen receptor [7].

Consider `CC(C)=CCc1c([C@H]2CCc3ccc(O)cc3O2)cc(O)c(O)c1CC=C(C)C`, for which the RBA in experiment [1] came out at 0.004%; on Estrogen receptor beta [8], 0.007%. Moreover, in the experiment listed under Homo sapiens, the Ratio IC50 was 1.75. The result in the experiment on MCF7 [2], in the experiment on MCF7 [3], with MCF7 [5] and in the experiment on MCF7 [6] was Active. Also, the IC50 at Estrogen receptor beta [4] stood at 96 µM; on Estrogen receptor [7] it was 151 µM.

Consider `COc1ccc(CCCc2ccc(O)cc2)c(O)c1` [BROUSSONIN A], for which the RBA came out at 0.069% in experiment [1] and 0.394% at Estrogen receptor beta [8]. Moreover, the Ratio IC50 in the experiment filed under Homo sapiens stood at 5.71. Further, the result in the experiment on MCF7 [2], with MCF7 [3], with MCF7 [5] and in the experiment on MCF7 [6] was Active. In addition, the values for the IC50 on Estrogen receptor beta [4] and at Estrogen receptor [7] were 1.8 µM and 8.1 µM, respectively. Further, the EC50 result was “Dose-dependent effect” at Estrogen receptor beta [9] (cv-1), 0.53 µM at Estrogen receptor beta [9] (read-out: EC50), “Dose-dependent effect” on Estrogen receptor [10] (cv-1) and 1.59 µM at Estrogen receptor [10] (read-out: EC50). The outcome in experiment [11] was inactive.

Consider `CC(C)=CCc1c([C@H]2CCc3ccc(O)cc3O2)ccc(O)c1O` [KAZINOL U], for which the RBA was found to be 0.01% in experiment [1] and 0.017% at Estrogen receptor beta [8]. Further, the Ratio IC50 in the experiment listed under Homo sapiens was 1.7. The outcome in the experiment with MCF7 [2], in the experiment with MCF7 [3], in the experiment with MCF7 [5] and in the experiment on MCF7 [6] was Active. In addition, the IC50 on Estrogen receptor beta [4] amounted to 41.7 µM; on Estrogen receptor [7], 57.2 µM.

For the origin of these results see ChEMBL document CHEMBL1158617, “New estrogenic compounds isolated from Broussonetia kazinoki” (Bioorg Med Chem Lett, 2010).
